The values below come from ChEMBL document CHEMBL4308843, “Identification of ABX-1431, a Selective Inhibitor of Monoacylglycerol Lipase and Clinical Candidate for Treatment of Neurological Disorders” (J Med Chem, 2018).

Activity calls are given as the source filed them. The rule behind the calls is not given here. A value given as a limit tells only on which side of the number the result lay.

Data set [1] concerns the target T1, Monoglyceride lipase (Mus musculus, UniProt O35678).
T1 sequence (O35678 whole entry): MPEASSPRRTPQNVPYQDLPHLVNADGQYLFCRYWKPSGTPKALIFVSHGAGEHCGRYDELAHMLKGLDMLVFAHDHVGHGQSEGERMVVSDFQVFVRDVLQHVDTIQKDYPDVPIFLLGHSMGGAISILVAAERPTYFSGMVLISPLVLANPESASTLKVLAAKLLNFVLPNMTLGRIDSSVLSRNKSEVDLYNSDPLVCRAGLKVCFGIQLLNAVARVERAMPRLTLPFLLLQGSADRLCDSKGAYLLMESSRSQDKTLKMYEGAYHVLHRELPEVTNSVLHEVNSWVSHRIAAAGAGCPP
Put plainly: Inhibition of MGLL derived from mouse brain homogenates preincubated for 30 mins followed by JW912 addition after 30 mins by gel-based ABPP assay. Format: tissue-based.

Data set [2] deals with Mus musculus. Put plainly: In-vivo inhibition of MGLL in ICR mouse brain assessed as target engagement at 5 mg/kg, po measured 4 hrs post dose by gel-based ABPP assay relative to control. Format: functional. More on the design: scale not given: the % may be the effect or the level left. The method in brief:
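Mice received a single 5 mg/kg oral gavage dose. Whole brains were collected 4 h post-dose and target engagement was read by gel-based ABPP with FP-Rh probe.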

In data set [3] the target is T2, Platelet-activating factor acetylhydrolase (Homo sapiens, UniProt Q13093).
T2 sequence (Q13093 whole entry): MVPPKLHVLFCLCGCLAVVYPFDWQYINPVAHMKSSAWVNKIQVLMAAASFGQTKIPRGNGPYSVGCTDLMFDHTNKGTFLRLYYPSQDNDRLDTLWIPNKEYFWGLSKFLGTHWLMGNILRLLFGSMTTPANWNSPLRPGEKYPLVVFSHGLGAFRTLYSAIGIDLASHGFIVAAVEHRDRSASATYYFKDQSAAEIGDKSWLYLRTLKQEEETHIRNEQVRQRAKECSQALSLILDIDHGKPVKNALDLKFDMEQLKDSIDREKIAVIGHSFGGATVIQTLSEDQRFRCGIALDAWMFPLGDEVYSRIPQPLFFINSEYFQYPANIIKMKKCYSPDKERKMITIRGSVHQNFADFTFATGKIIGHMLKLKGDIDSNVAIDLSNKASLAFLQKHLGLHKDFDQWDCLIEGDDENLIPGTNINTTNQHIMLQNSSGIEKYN
Put plainly: Inhibition of PLA2G7 derived from human PC3 cell lysates preincubated for 30 mins followed by JW912 addition after 30 mins by gel-based ABPP assay. It counts as subcellular, Lysate.

The target of data set [4] is T3, Monoacylglycerol lipase ABHD6 (Homo sapiens, UniProt Q9BV23).
T3 sequence (Q9BV23 whole entry): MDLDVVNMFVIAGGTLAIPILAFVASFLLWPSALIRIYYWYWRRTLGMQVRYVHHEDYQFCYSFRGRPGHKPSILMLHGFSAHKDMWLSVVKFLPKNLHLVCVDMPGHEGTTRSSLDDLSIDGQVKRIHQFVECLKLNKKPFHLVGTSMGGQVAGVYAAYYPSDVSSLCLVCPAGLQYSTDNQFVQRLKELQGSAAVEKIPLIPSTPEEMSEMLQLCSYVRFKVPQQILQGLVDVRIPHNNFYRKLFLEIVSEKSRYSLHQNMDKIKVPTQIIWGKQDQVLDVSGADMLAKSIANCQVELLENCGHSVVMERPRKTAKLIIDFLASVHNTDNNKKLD
Put plainly: Inhibition of ABHD6 derived from human PC3 cell lysates preincubated for 30 mins followed by JW912 addition after 30 mins by gel-based ABPP assay. It counts as subcellular, Lysate.

Data set [5] in a line: Intrinsic clearance in human liver microsomes. Format: ADME, Microsome. As to conditions: read-out: CLH.

One may read the IC50 as the midpoint of a concentration-inhibition curve.

Take `O=C(OC(C(F)(F)F)C(F)(F)F)N1CCN(Cc2ccc(C(F)(F)F)cc2N2CC3COCC3C2)CC1` (centres undefined): inhibition in data set [1] was half-maximal at 0.017 µM (IC50). For the same molecule, the Activity in data set [2] is given as 25%.

For `Cc1cc(Cl)ccc1C(c1ccc(Cl)cc1C)N1CCN(C(=O)OC(C(F)(F)F)C(F)(F)F)CC1`, the half-maximal inhibitory concentration (IC50) in data set [3] and in data set [4] was greater than 10 µM in each case.

Regarding `O=C(OC(C(F)(F)F)C(F)(F)F)N1CCN(Cc2cc(Cl)ccc2N2CCOCC2)CC1`, the IC50 in data set [3] and in data set [4] was greater than 10 µM in each case.

`O=C(OC(C(F)(F)F)C(F)(F)F)N1CCN(Cc2c(Cl)cccc2N2CCOCC2)CC1` gave an IC50 in data set [3] greater than 10 µM.

As for `O=C(OC(C(F)(F)F)C(F)(F)F)N1CCN(Cc2cccc(Cl)c2N2CCOCC2)CC1`, the microsomal CLint in data set [5] stood at 76 µL/min/mg.

The molecule `O=C(OC(C(F)(F)F)C(F)(F)F)N1CCN(Cc2ccc(C(F)(F)F)cc2N2CC[C@H](O)C2)CC1` had a 50% inhibitory concentration (IC50) in data set [1] of 0.015 µM. Also, in data set [2], the Activity worked out at 75%.

With `O=C(OC(C(F)(F)F)C(F)(F)F)N1CCN(Cc2ccc(C(F)(F)F)cc2N2[C@@H]3CC[C@H]2COC3)CC1`, the half-maximal inhibitory concentration (IC50) in data set [3] is greater than 1 µM. Further, the Activity in data set [2] is reported as 100%.

As for `O=C(OC(C(F)(F)F)C(F)(F)F)N1CCN(Cc2ccc(Cl)cc2N2CCCC2)CC1`, the microsomal CLint in data set [5] stood at 34 µL/min/mg.

Regarding `CN1CC2CN(c3cc(C(F)(F)F)ccc3CN3CCN(C(=O)OC(C(F)(F)F)C(F)(F)F)CC3)CC2C1` (centres undefined), it took 0.239 µM to reach half-maximal inhibition in data set [1] (IC50). Besides, the result in data set [2] was inactive.

In turn, `O=C(OC(C(F)(F)F)C(F)(F)F)N1CCN(Cc2ccc(C(F)(F)F)cc2N2CC[C@@H](O)C2)CC1` displayed a 50% inhibitory concentration (IC50) in data set [1] of 0.008 µM. For the same molecule, the Activity in data set [2] is recorded as 100%.

Consider `O=C(OC(C(F)(F)F)C(F)(F)F)N1CCN(Cc2ccc(C(F)(F)F)cc2N2CCOCC2)CC1`, for which the microsomal CLint in data set [5] was determined as 24 µL/min/mg. For the same molecule, the Activity in data set [2] amounted to 100%.

In data set [1], `C#Cc1ccc(CN2CCN(C(=O)OC(C(F)(F)F)C(F)(F)F)CC2)c(N2CCCC2)c1` returned a half-inhibitory concentration (IC50) of 0.159 µM.

In turn, `O=C(OC(C(F)(F)F)C(F)(F)F)N1CCN(Cc2ccc(C(F)(F)F)cc2N2CCCCC2)CC1` showed an IC50 in data set [1] of 0.13 µM.

As for `O=C(OC(C(F)(F)F)C(F)(F)F)N1CCN(C(c2ccc(Cl)cc2)c2ccc(Cl)cc2)CC1`, the 50% inhibitory concentration (IC50) in data set [3] is greater than 1 µM.

Consider `O=C(OC(C(F)(F)F)C(F)(F)F)N1CCN(Cc2ccc(Cl)cc2N2CCOCC2)CC1`, for which, in data set [5], the microsomal CLint stood at 45 µL/min/mg.

`O=C(OC(C(F)(F)F)C(F)(F)F)N1CCN(Cc2ccc(C(F)(F)F)cc2N2CCC3(CCOCC3)C2)CC1`: the IC50 in data set [3] is greater than 1 µM; in data set [1], 0.024 µM. The Activity in data set [2] was 75%.

Take `O=C(OC(C(F)(F)F)C(F)(F)F)N1CCN(Cc2ccc(Cl)cc2N2CCCCC2)CC1`: the IC50 in data set [3] was greater than 10 µM; in data set [1], 0.12 µM.

Molecule `O=C(OC(C(F)(F)F)C(F)(F)F)N1CCN(Cc2ccc(C(F)(F)F)cc2N2C[C@H]3CC[C@@H](C2)O3)CC1` had an IC50 in data set [3] greater than 1 µM. Besides, the Activity in data set [2] is 100%.

Regarding `O=C(OC(C(F)(F)F)C(F)(F)F)N1CCN(Cc2ccc(Cl)cc2N2CC[C@H]3CCCN3C2)CC1`, the 50% inhibitory concentration (IC50) in data set [1] worked out at 0.066 µM. In data set [2], the Activity is recorded as 50%.

On to `O=C(OC(C(F)(F)F)C(F)(F)F)N1CCN(Cc2ccc(Cl)cc2N2CC3CCC(C2)O3)CC1`, for which the Activity in data set [2] came to 100%.

`O=C(OC(C(F)(F)F)C(F)(F)F)N1CCN(Cc2ccc(Cl)cc2N2CCN(CCF)CC2)CC1`: the Activity in data set [2] stood at 75%.
